Measurements published in ChEMBL document CHEMBL1133105, “Antimalarial, antitrypanosomal, and antileishmanial activities and cytotoxicity of bis(9-amino-6-chloro-2-methoxyacridines): influence of the linker” (J Med Chem, 2000).

Legend:
[1] = test system: MRC5; assay: Cytotoxicity on MRC-5 cells at 12.5 uM; format: functional; conditions: Homo sapiens
Outline: (§1)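 MRC-5 human diploid embryonic lung cells seeded at 5 000/well, washed after 24 h, then given 2-fold drug dilutions (25, 12.5, 6.25, 3.13 µM) in RPMI + 5% FCS, final DMSO below 0.5%. Incubated 7 days at 37 °C, 5% CO2. MTT colorimetric read-out, scored as % reduction of absorbance at 540 nm versus untreated controls.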

[2] = test system: Trypanosoma cruzi; assay: Percentage of activity against Trypanosoma cruzi at 12.5 uM; Toxic upon mouse primary peritoneal macrophages; format: functional, organism-based
Outline: (§2)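 Mouse peritoneal macrophages, 30 000/well, infected after 24 h with about 100 000 T. cruzi trypomastigotes per well plus 2-fold drug dilutions (12.5–1.56 µM). Incubated 4 days at 37 °C, 5% CO2. Methanol-fixed, Giemsa-stained and scored microscopically as % reduction of total parasite load (free trypomastigotes plus intracellular amastigotes) versus untreated controls.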

[3] = test system: Trypanosoma brucei; assay: Percentage of activity against Trypanosoma brucei at 6.25 uM; format: functional
Outline: (§3)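 Bloodstream-form T. brucei in HMI-9 medium, 10 000 parasites/well, exposed to 12.5, 6.25, 3.13 and 1.56 µM drug for 4 days. Read-out is % inhibition of parasite multiplication. Macrophage toxicity judged on mouse primary peritoneal macrophages.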

[4] = test system: MRC5; assay: Cytotoxicity on MRC-5 cells at 25 uM; format: functional; conditions: Homo sapiens; outline: as §1
[5] = test system: Leishmania infantum; assay: Percentage of activity against Leishmania infantum at 6.25 uM; Toxic upon mouse primary peritoneal macrophages; format: functional, organism-based
Outline: (§4)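 Starch-stimulated mouse peritoneal macrophages, 30 000/well, infected after 24 h with spleen-derived L. infantum amastigotes (10:1) together with 2-fold drug dilutions (12.5–1.56 µM). Incubated 7 days at 37 °C, 5% CO2. Wright-stained slides scored microscopically as % reduction of total parasite load or of infected macrophages. Uninfected treated cultures judged microscopically for macrophage toxicity.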

[6] = test system: Trypanosoma cruzi; assay: Percentage of activity against Trypanosoma cruzi at 1.56 uM; format: functional; outline: as §2
[7] = test system: Leishmania infantum; assay: Percentage of activity against Leishmania infantum at 12.5 uM Concentration; Toxic upon mouse primary peritoneal macrophages; format: functional, organism-based; outline: as §4
[8] = test system: Trypanosoma brucei; assay: Percentage of activity against Trypanosoma brucei at 1.56 uM; format: functional; outline: as §3
[9] = test system: Plasmodium falciparum; assay: In vitro sensitivity for Plasmodium falciparum FcB1R; format: functional, organism-based
Outline: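 Asynchronous P. falciparum cultures in human erythrocytes (0.5% parasitemia, 1% haematocrit) exposed to serially diluted drug for 24 h at 37 °C. [3H]hypoxanthine (0.5 µCi/well) then added for a further 24 h. Uptake compared with drug-free controls on the same plate. IC50 taken from the concentration–response curve, averaged over independent experiments. DMSO ≤0.1%.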

[10] = test system: Trypanosoma brucei; assay: Percentage of activity against Trypanosoma brucei at 3.13 uM; format: functional; outline: as §3
[11] = test system: Leishmania infantum; assay: In Vitro evaluation for the percentage of activity towards Leishmania infantum at 1.56 uM Concentration; Toxic upon mouse primary peritoneal macrophages; format: functional, organism-based; outline: as §4
[12] = test system: Trypanosoma cruzi; assay: In Vitro evaluation for the percentage of activity towards Trypanosoma cruzi at 3.13 uM Concentration; Toxic upon mouse primary peritoneal macrophages; format: functional, organism-based; outline: as §2
[13] = test system: MRC5; assay: Cytotoxicity on MRC-5 cells at 3.13 uM; format: functional; conditions: Homo sapiens; outline: as §1
[14] = test system: MRC5; assay: Cytotoxicity on MRC-5 cells at 6.25 uM; format: functional; conditions: Homo sapiens; outline: as §1
[15] = test system: Trypanosoma cruzi; assay: In Vitro evaluation for the percentage of activity towards Trypanosoma cruzi at 6.25 uM Concentration; Toxic upon mouse primary peritoneal macrophages; format: functional, organism-based; outline: as §2
[16] = test system: Leishmania infantum; assay: In Vitro evaluation for the percentage of activity towards Leishmania infantum at 3.13 uM Concentration; Toxic upon mouse primary peritoneal macrophages; format: functional, organism-based; outline: as §4
[17] = test system: Leishmania infantum; assay: Percentage of activity against Leishmania infantum at 1.56 uM; format: functional; outline: as §4
[18] = test system: Trypanosoma brucei; assay: Percentage of activity against Trypanosoma brucei at 12.5 uM; format: functional; outline: as §3
[19] = test system: Trypanosoma cruzi; assay: Percentage of activity against Trypanosoma cruzi at 3.13 uM; format: functional; outline: as §2
[20] = test system: Leishmania infantum; assay: Percentage of activity against Leishmania infantum at 3.13 uM; format: functional; outline: as §4
[21] = test system: Trypanosoma cruzi; assay: Percentage of activity against Trypanosoma cruzi at 12.5 uM; format: functional; outline: as §2
[22] = test system: Trypanosoma cruzi; assay: Percentage of activity against Trypanosoma cruzi at 6.25 uM Concentration; format: functional; outline: as §2
[23] = test system: Leishmania infantum; assay: In Vitro evaluation for the percentage of activity towards Leishmania infantum at 12.5 uM Concentration; format: functional; outline: as §4
[24] = test system: Leishmania infantum; assay: Percentage of activity against Leishmania infantum 6.25 uM; format: functional; outline: as §4

Row | IC50 [9] [nM] | Compound | cytotoxicity at 12.5 µM [1] [%] | Cytotoxicity [2] | Inhibition of parasite multiplication [3] [%] | cytotoxicity at 25 µM [4] [%] | Cytotoxicity [5] | Parasite load reduction [6] [%] | Cytotoxicity [7] | Percent inhibition of parasite multiplication [8] [%] | Parasite growth inhibition [10] [%] | cytotoxicity at 3.13 µM [13] [%] | cytotoxicity at 6.25 µM [14] [%] | Antileishmanial activity (% reduction of parasite load) [17] [%] | Inhibition of parasite multiplication [18] [%] | Reduction of T. cruzi parasite load [19] [%] | Percent antileishmanial activity (reduction of parasite load) [20] [%] | T. cruzi parasite load reduction [21] [%] | Reduction of T. cruzi parasite load [22] [%] | Percent inhibition of Leishmania infantum [23] [%] | Antileishmanial activity (% reduction of parasite load) [24] [%] | also measured
1 | 62 | COc1ccc2nc3cc(Cl)ccc3c(NCCCN(CCCNc3c4ccc(Cl)cc4nc4ccc(OC)cc34)C(=O)CCN3CCN(C)CC3)c2c1 | 74 | Toxic | 100 | 80 | Toxic | 0 | Toxic | 100 | 100 | 40 | 57 |  |  |  |  |  |  |  |  | Cytotoxicity [11]: Toxic; Cytotoxicity [12]: Toxic; Cytotoxicity [15]: Toxic; Cytotoxicity [16]: Toxic
2 | 67 | COc1ccc2nc3cc(Cl)ccc3c(NCCCN(CCCNc3c4ccc(Cl)cc4nc4ccc(OC)cc34)C(=O)CCN3CCCCC3)c2c1 | 71 | Toxic | 100 | 78 | Toxic | 40 | Toxic | 100 | 100 | 42 | 57 |  |  |  |  |  |  |  |  | Cytotoxicity [11]: Toxic; Cytotoxicity [12]: Toxic; Cytotoxicity [15]: Toxic; Cytotoxicity [16]: Toxic
3 | 55 | COc1ccc2nc3cc(Cl)ccc3c(NCCCNCCCNc3c4ccc(Cl)cc4nc4ccc(OC)cc34)c2c1 | 100 | Toxic | 100 | 100 | Toxic | 60 | Toxic | 100 | 100 | 100 | 100 | 40 | 100 |  |  |  |  |  |  | Cytotoxicity [12]: Toxic; Cytotoxicity [15]: Toxic; Cytotoxicity [16]: Toxic
4 | 26 | COc1ccc2nc3cc(Cl)ccc3c(NCCCN(CCCNc3c4ccc(Cl)cc4nc4ccc(OC)cc34)C(=O)CCN3CCOCC3)c2c1 | 100 | Toxic | 100 | 100 | Toxic | 40 | Toxic | 100 | 100 | 80 | 100 |  | 100 | 60 |  |  |  |  |  | Cytotoxicity [11]: Toxic; Cytotoxicity [15]: Toxic; Cytotoxicity [16]: Toxic
5 | 109 | COc1ccc2nc3cc(Cl)ccc3c(NCCN(CCNc3c4ccc(Cl)cc4nc4ccc(OC)cc34)C(=O)C(C)NC(=O)OC(C)(C)C)c2c1 (stereo not drawn) | 0 |  | 100 | 100 |  | 0 |  | 99 | 100 | 0 | 0 | 0 | 100 | 0 | 20 | 60 | 40 | 90 | 60 | 
6 | 270 | COc1ccc2nc3cc(Cl)ccc3c(NCCCN(CCCNc3c4ccc(Cl)cc4nc4ccc(OC)cc34)C(=O)CCC(=O)O)c2c1 | 0 |  | 95 | 0 |  | 0 |  | 60 | 80 | 0 | 0 | 0 | 100 | 0 | 0 | 0 | 0 | 0 | 0 | 
7 | 63 | COc1ccc2nc3cc(Cl)ccc3c(NCCCN(CCCNc3c4ccc(Cl)cc4nc4ccc(OC)cc34)C(=O)C(COC(C)=O)NC(=O)OC(C)(C)C)c2c1 (stereo not drawn) | 90 |  | 100 | 100 |  | 0 |  | 100 | 100 | 20 | 40 | 0 | 100 | 0 | 60 | 70 | 40 | 90 | 80 | 
8 | 436 | COc1ccc2nc3cc(Cl)ccc3c(NCCCN(CCCNc3c4ccc(Cl)cc4nc4ccc(OC)cc34)C(=O)CCC(=O)N3CCOCC3)c2c1 | 20 |  | 100 | 60 |  | 0 |  | 100 | 100 | 0 | 0 | 0 | 100 | 0 | 0 | 60 | 0 | 0 | 0 | 
9 | 230 | COc1ccc2nc3cc(Cl)ccc3c(NCCCN(CCCNc3c4ccc(Cl)cc4nc4ccc(OC)cc34)C(=O)C(CC(=O)OCC3c4ccccc4-c4ccccc43)NC(=O)OC(C)(C)C)c2c1 (stereo not drawn) | 0 |  | 100 | 0 |  | 0 |  | 100 | 100 | 0 | 0 | 0 | 100 | 0 | 0 | 40 | 0 | 20 | 0 | 
10 | > 500 | COc1ccc2nc3cc(Cl)ccc3c(NCCCN(CCCNc3c4ccc(Cl)cc4nc4ccc(OC)cc34)C(=O)C(CC(=O)O)NC(=O)OC(C)(C)C)c2c1 (stereo not drawn) | 0 |  | 100 | 0 |  | 0 |  | 100 | 100 | 0 | 0 | 0 | 100 | 0 | 0 | 80 | 0 | 0 | 0 | 
